# pEC50: −log10 of the molar value.
# Key:
# Human betaherpesvirus 5 [1] = assay: Antiviral activity against human cytomegalovirus Davis infected in human HEL cells assessed as inhibition of virus-induced cytopathicity after 7 days by Giemsa staining-based microscopic analysis; format: functional, organism-based; conditions: Human betaherpesvirus 5, Davis, 168 h
# How it was run: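 Confluent HEL fibroblasts were infected with 100 PFU per well. After 2 h, residual virus was removed and compound-containing medium was added, in duplicate. At 7 days at 37 °C, cells were ethanol-fixed and Giemsa-stained, and cytopathogenicity was assessed microscopically.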
# [2] = system: Human immunodeficiency virus 2; assay: Antiviral activity against HIV-2 ROD infected in human CEM cells assessed as inhibition of virus-induced giant cell formation after 4 days by microscopic analysis; format: functional, organism-based; conditions: Human immunodeficiency virus 2, ISOLATE ROD, CCRF-CEM, 96 h
# How it was run: (§1)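 CEM cells (~3 × 10^5 cells per cm3) were infected with 100 CCID50 of virus per mL and seeded into wells containing compound dilutions. After 4 days at 37 °C, giant cell formation was examined microscopically.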
# Coxsackievirus B4 [3] = assay: Antiviral activity against Coxsackievirus B4 infected in African green monkey Vero cells assessed as inhibition of virus-induced cytopathicity; format: functional, organism-based; conditions: Enterovirus B
# [4] = system: Human immunodeficiency virus 1; assay: Antiviral activity against HIV-1 3B infected in human CEM cells assessed as inhibition of virus-induced giant cell formation after 4 days by microscopic analysis; format: functional, organism-based; conditions: Human immunodeficiency virus 1, 3B, CCRF-CEM, 96 h; how it was run: as §1
# Sindbis virus = assay: Antiviral activity against Sindbis virus infected in African green monkey Vero cells assessed as inhibition of virus-induced cytopathicity; format: functional, organism-based
# Human alphaherpesvirus 1 [5] = assay: Antiviral activity against Herpes simplex virus type 1 KOS infected in human HEL cells assessed as inhibition of virus-induced cytopathicity; format: functional, organism-based; conditions: Human alphaherpesvirus 1, KOS
# Influenza B virus = assay: Antiviral activity against Influenza B virus infected in MDCK cells assessed as inhibition of virus-induced cytopathicity; format: functional, organism-based
# Punta Toro virus = assay: Antiviral activity against Punta Toro virus infected in African green monkey Vero cells assessed as inhibition of virus-induced cytopathicity; format: functional, organism-based
# Human alphaherpesvirus 3 [6] = assay: Antiviral activity against wild type Varicella-zoster virus Oka infected in human HEL cells assessed as reduction of viral plaque formation after 5 days; format: functional, organism-based; conditions: Human alphaherpesvirus 3, strain Oka vaccine, 120 h
# How it was run: (§2)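 Confluent HEL cells were inoculated with 20 PFU per well. After 2 h, residual virus was removed and compound dilutions were added, in duplicate.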
# [7] = system: Mammalian orthoreovirus 1; assay: Antiviral activity against Reovirus 1 infected in African green monkey Vero cells assessed as inhibition of virus-induced cytopathicity; format: functional, cell-based; conditions: Mammalian orthoreovirus 1, Vero
# Influenza A virus = assay: Antiviral activity against Influenza A virus H1N1 infected in MDCK cells assessed as inhibition of virus-induced cytopathicity; format: functional, organism-based
# Human respirovirus 3 = assay: Antiviral activity against Parainfluenza virus 3 infected in African green monkey Vero cells assessed as inhibition of virus-induced cytopathicity; format: functional, organism-based; conditions: Human respirovirus 3, Vero
# How it was run: (§3)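 Confluent cell monolayers in 96-well plates inoculated with 100 CCID50 of virus alongside 5-fold serial dilutions of compound. Cytopathicity scored once it was complete in untreated infected controls.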
# [8] = system: Respiratory syncytial virus; assay: Antiviral activity against Respiratory syncytial virus infected in human HeLa cells assessed as inhibition of virus-induced cytopathicity; format: functional, organism-based
# [9] = Cytotoxicity against human HeLa cells assessed as concentration required to cause microscopically visible alternation of cell morphology; format: cell-based
# How it was run: (§4)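 Confluent cultures (MDCK nearly confluent) exposed to 5-fold serial compound dilutions alongside the antiviral assays. MCC is the lowest concentration producing a microscopically visible change in cell morphology.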
# Human alphaherpesvirus 1 [10] = assay: Antiviral activity against thymidine kinase-deficient Herpes simplex virus type 1 infected in human HEL cells assessed as inhibition of virus-induced cytopathicity; format: functional, organism-based; conditions: Human alphaherpesvirus 1, HEL
# [11] = Cytotoxicity against African green monkey Vero cells assessed as concentration required to cause microscopically visible alternation of cell morphology; format: cell-based; conditions: chlorocebus sabaeus; how it was run: as §4
# Influenza A virus H3N2 = assay: Antiviral activity against Influenza A virus H3N2 infected in MDCK cells assessed as inhibition of virus-induced cytopathicity; format: functional, organism-based
# Coxsackievirus B4 [12] = assay: Antiviral activity against Coxsackievirus B4 infected in human HeLa cells assessed as inhibition of virus-induced cytopathicity; format: functional, organism-based; conditions: Enterovirus B; how it was run: as §3
# Human betaherpesvirus 5 [13] = assay: Antiviral activity against human cytomegalovirus AD169 infected in human HEL cells assessed as inhibition of virus-induced cytopathicity after 7 days by Giemsa staining-based microscopic analysis; format: functional, organism-based; conditions: Human betaherpesvirus 5, AD169, HEL, 168 h
# How it was run: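 Confluent HEL fibroblasts infected with HCMV AD-169 or Davis at 100 PFU/well for 2 h, then residual virus removed. Medium with graded compound concentrations added, in duplicate. After 7 days at 37 °C, cells ethanol-fixed and Giemsa-stained, and cytopathogenicity read microscopically. EC50 taken from plots of % cytopathogenicity versus concentration.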
# Human alphaherpesvirus 2 = assay: Antiviral activity against Herpes simplex virus type 2 G infected in human HEL cells assessed as inhibition of virus-induced cytopathicity; format: functional, organism-based; conditions: Human alphaherpesvirus 2, strain G
# [14] = Cytotoxicity against human HEL cells assessed as concentration required to cause microscopically visible alternation of cell morphology; format: cell-based; how it was run: as §4
# Vaccinia virus = assay: Antiviral activity against Vaccinia virus infected in human HEL cells assessed as inhibition of virus-induced cytopathicity; format: functional, organism-based; conditions: Orthopoxvirus vaccinia
# [15] = system: Vesicular stomatitis virus; assay: Antiviral activity against Vesicular stomatitis virus infected in human HEL cells assessed as inhibition of virus-induced cytopathicity; format: functional, organism-based
# Human alphaherpesvirus 3 [16] = assay: Antiviral activity against thymidine kinase-deficient Varicella-zoster virus 07-1 infected in human HEL cells assessed as reduction of viral plaque formation after 5 days; format: functional, organism-based; conditions: Human alphaherpesvirus 3, 07-1, HEL, 120 h; how it was run: as §2
# [17] = system: Vesicular stomatitis virus; assay: Antiviral activity against Vesicular stomatitis virus infected in human HeLa cells assessed as inhibition of virus-induced cytopathicity; format: functional, organism-based
# [18] = Cytotoxicity against MDCK cells assessed as concentration required to cause microscopically visible alternation of cell morphology; format: cell-based, Canis lupus familiaris; conditions: dog; how it was run: as §4
SMILES,pEC50 (Human betaherpesvirus 5 [1]),pEC50 [2],pEC50 (Coxsackievirus B4 [3]),pEC50 [4],pEC50 (Sindbis virus),pEC50 (Human alphaherpesvirus 1 [5]),pEC50 (Punta Toro virus),pEC50 [7],pEC50 (Human respirovirus 3),pEC50 [8],MCC [9],pEC50 (Human alphaherpesvirus 1 [10]),MCC [11],pEC50 (Coxsackievirus B4 [12]),pEC50 (Human alphaherpesvirus 2),MCC [14],pEC50 (Vaccinia virus),pEC50 [15],pEC50 [17],MCC [18],also measured
O=c1[nH]c(=O)n(C2C=CC(O)C2)cc1-c1cccs1 (stereo unspecified),5.74,< 5.70,< 5.40,< 5.70,< 5.40,< 5.40,< 5.40,< 5.40,< 5.40,< 5.40,20 µM,< 5.40,20 µM,< 5.40,< 5.40,≥ 4 µM,< 5.40,< 5.40,5.40,4 µM,pEC50 (Influenza B virus): < 6.10; pEC50 (Human alphaherpesvirus 3 [6]): 5.80; pEC50 (Influenza A virus): < 6.10; pEC50 (Influenza A virus H3N2): < 6.10; pEC50 (Human betaherpesvirus 5 [13]): 5.74; pEC50 (Human alphaherpesvirus 3 [16]): 5.80
O=c1[nH]c(=O)n(C2C=CC(O)C2)cc1-c1ccco1 (stereo unspecified),,< 4.00,< 4.00,< 4.00,,< 4.00,4.70,4.00,< 4.00,< 4.00,> 100 µM,< 4.00,> 100 µM,< 4.00,< 4.00,> 100 µM,< 4.00,< 4.00,< 4.00,,
O=c1[nH]c(=O)n(C2C=CC(O)C2)cc1-c1cncs1 (stereo unspecified),< 4.70,< 4.30,< 4.00,< 4.30,< 4.00,< 4.00,< 4.00,< 4.00,< 4.00,< 4.00,> 100 µM,< 4.00,> 100 µM,< 4.00,< 4.00,≥ 100 µM,< 4.00,< 4.00,< 4.00,100 µM,pEC50 (Influenza B virus): < 4.70; pEC50 (Human alphaherpesvirus 3 [6]): 4.33; pEC50 (Influenza A virus): < 4.70; pEC50 (Influenza A virus H3N2): < 4.70; pEC50 (Human betaherpesvirus 5 [13]): < 4.70; pEC50 (Human alphaherpesvirus 3 [16]): 4.33
NC(=O)c1ncn([C@@H]2O[C@H](CO)[C@@H](O)[C@H]2O)n1 [RIBAVIRIN],,< 4.30,< 3.60,< 4.30,< 3.60,< 3.60,,< 3.60,,,> 250 µM,,> 250 µM,,< 3.60,> 250 µM,< 3.60,,,> 100 µM,
